Assay outcomes (PubChem BioAssay)
RAM inhibit – yeast RAM network inhibition | inhibition, % at 50 µM | 1.8% of 190,000 active | S. cerevisiae dse1pr::URA3 reporter, 5-FOA growth OD615, 2 d; analog-sensitive cbk1-as2 kinase mutant strain;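 active = inhibition above a set limit, 3 SD over mean compound inhibition, cut at about 8.4% in these data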;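 also: 0% = DMSO-only wells with no growth and 100% = 10 µM 1-NA-PP1 full growth; inhibition rescues growth on 5-FOA so higher OD means more RAM inhibition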
Arbovirus anti – blocks arbovirus infection; 0.37% of 200,000 active; inhibition, % at 10 µM; arbovirus infection cell-based antiviral screen; in the data active = inhibition above about 30%
Calb biofilm kill – mixture kills Candida albicans biofilm cells; 0.02% of 120,000 active; C. albicans biofilm persisters + clotrimazole, fluorescence viability; primary screen in compound mixtures of four per well; inhibition, % at 7.6 µM;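 active = inhibition above 30.3% in the primary screen of four-compound pools, then above 30% when the compound was retested; inconclusive = passed the primary limit but could not be retested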;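 also: compounds exposed to preformed 24 h biofilms for 48 h; 0% = untreated biofilm control and 100% = clotrimazole plus chlorhexidine kill blank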
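Test system: C. albicans biofilms. Buffer or medium: RPMI/MOPS medium, pH 7.0. Timing: 48 h compound exposure at 37 °C. Technique: Alamar Blue fluorescence. Evaluation: percent inhibition of biofilm viability.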
Hck Nef HTS – human Hck-Nef kinase inhibition | inhibition, % at 20 µM | Recombinant Hck-YEEI plus Nef, Z-Lyte FRET kinase assay | 0.68% of 220,000 active | AID 463187;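 active = Hck-Nef kinase inhibition above about 50%, limit read from the data; inactive = inhibition below that limit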;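 also: 0% = DMSO with Hck plus Nef and 100% = Hck alone without Nef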
Target sequence (P08631 whole entry, looked up): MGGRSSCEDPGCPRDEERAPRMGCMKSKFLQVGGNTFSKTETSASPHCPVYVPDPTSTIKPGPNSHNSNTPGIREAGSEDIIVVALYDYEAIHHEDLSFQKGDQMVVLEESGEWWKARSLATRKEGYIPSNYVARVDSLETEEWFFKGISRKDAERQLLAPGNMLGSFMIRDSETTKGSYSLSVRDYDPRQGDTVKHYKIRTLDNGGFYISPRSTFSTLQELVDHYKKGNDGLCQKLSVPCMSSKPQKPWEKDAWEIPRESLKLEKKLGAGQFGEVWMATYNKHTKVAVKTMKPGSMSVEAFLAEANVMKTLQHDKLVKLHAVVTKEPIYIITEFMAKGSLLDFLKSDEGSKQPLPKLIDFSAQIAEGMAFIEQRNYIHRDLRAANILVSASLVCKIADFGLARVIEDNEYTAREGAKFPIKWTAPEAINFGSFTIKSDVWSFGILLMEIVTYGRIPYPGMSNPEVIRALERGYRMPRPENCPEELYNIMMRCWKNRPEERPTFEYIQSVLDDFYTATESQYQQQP
WT yeast gro inh – growth inhibition of WT yeast, mitochondrial fusion screen; mitochondrial fusion phenotypic screen, WT strain; inhibition, % at 10 µM; 2.1% of 190,000 active; AID 1362; in the data active = inhibition above about 58%; tested in S. cerevisiae
NCF1 inh – inhibitors of human p47phox binding. P14598. p47phox/p22phox peptide binding, fluorescence polarization, 2 h. inhibition, % at 24.7 µM. 0.53% of 220,000 active;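 active = inhibition above about 30%, limit read from the data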;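 also: 0% = p47phox with labelled peptide and 100% = labelled peptide alone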
An asterisk follows results filed as active. An excerpt weighted towards active compounds, which were near 4.6% of everything screened.

`COCCn1c(SCC(=O)Nc2nnc(C)s2)nnc1-c1ccncc1` gave RAM inhibit -0.2, Arbovirus anti 0.2, Hck Nef HTS 1.8, WT yeast gro inh 2.0 and NCF1 inh -8.9.
`CCCCCCCOc1ccc(-c2ccc(C#N)cn2)cc1` gave RAM inhibit 10.4*, Arbovirus anti 8.7, Calb biofilm kill 4.3, Hck Nef HTS 3.2, WT yeast gro inh 14.8 and NCF1 inh -17.5.
`CC(=O)c1ccc(O)c(CSC2=NCCS2)c1` gave RAM inhibit -0.4, Arbovirus anti 13.7, Calb biofilm kill 4.9, Hck Nef HTS 12.8, WT yeast gro inh 16.2 and NCF1 inh -1.9.
For Cc1cc(C)c(OCC(=O)Nc2nnc(-c3ccco3)o2)c(C)c1 the results were RAM inhibit 4.2, Arbovirus anti 1.7, Calb biofilm kill 9.6, Hck Nef HTS -31.8, WT yeast gro inh 59.1* and NCF1 inh -0.3.
`FC(F)(F)c1ccc(CSc2nccn2-c2ccccc2)cc1` gave RAM inhibit 0.5, Arbovirus anti -7.4, Hck Nef HTS 0.4, WT yeast gro inh 62.9* and NCF1 inh -6.0.
For O=S(=O)(NCc1ccccc1)c1ccc(S(=O)(=O)N(Cc2cccs2)CC2CCCO2)cc1 (stereo not given) the results were RAM inhibit 8.9*, Arbovirus anti -4.6, Hck Nef HTS -2.1, WT yeast gro inh -14.1 and NCF1 inh -1.7.
Screening O=C(Nc1ccc(OCC(F)(F)C(F)F)c(C(F)(F)F)c1)c1ccccc1O returned RAM inhibit 0.7, Arbovirus anti -32.6, Hck Nef HTS 0.6, WT yeast gro inh 75.3* and NCF1 inh -12.4.
Cc1cc2cc(CNS(=O)(=O)c3ccc4ccccc4c3)ccc2n1C was read as RAM inhibit 3.8, Arbovirus anti -10.6, Hck Nef HTS 5.4, WT yeast gro inh -13.2 and NCF1 inh 29.6.
Screening Cc1cnc(NC(=O)c2cc3c(C)nn(Cc4ccccc4Cl)c3s2)s1 returned RAM inhibit 5.0, Arbovirus anti -6.0, Calb biofilm kill 14.1, Hck Nef HTS 13.7, WT yeast gro inh 5.7 and NCF1 inh 2.2.
For CC1(C)CC(c2nc(-c3ccc([N+](=O)[O-])cc3)cs2)CCO1 (stereo not given) the results were RAM inhibit 0.1, Arbovirus anti 10.7, Calb biofilm kill 13.1, Hck Nef HTS -1.2, WT yeast gro inh 25.2 and NCF1 inh -14.2.
Screening O=C(CSCc1ccco1)Nc1cc(C(F)(F)F)ccc1N1CCOCC1 returned RAM inhibit 9.1*, Arbovirus anti 2.4, Hck Nef HTS 0.7, WT yeast gro inh 3.3 and NCF1 inh -21.6.
Screening COc1cc(C(CCN2CCCC2)c2c(OC)cc(OC)c3c(-c4ccccc4)cc(=O)oc23)cc(OC)c1OC (stereo not given) returned Calb biofilm kill 14.9, Hck Nef HTS 21.0 and NCF1 inh 6.8.
Screening NS(=O)(=O)c1ccc(CCNC(=O)CCCCCn2c(=S)[nH]c3ccc(Br)cc3c2=O)cc1 returned RAM inhibit 2.3, Arbovirus anti -0.5, Calb biofilm kill 18.3, Hck Nef HTS 50.1*, WT yeast gro inh 1.6 and NCF1 inh -20.2.
For CCOC(=O)c1ccc(NC(=O)CCc2ccc(C)o2)cc1 the results were RAM inhibit 2.5, Arbovirus anti 7.7, Hck Nef HTS 1.0, WT yeast gro inh 16.9 and NCF1 inh -20.0.
Screening FC(F)(F)c1cc(-c2ccco2)nc(N2CCN(Cc3ccccc3)CC2)n1 returned RAM inhibit -0.1, Arbovirus anti -15.4, Hck Nef HTS 1.9, WT yeast gro inh 64.1 and NCF1 inh -11.3.
Cc1c(NC(=O)c2ccc(-c3ccc([N+](=O)[O-])cc3Cl)o2)c(=O)n(-c2ccccc2)n1C was read as RAM inhibit 1.1, Arbovirus anti 1.4, Calb biofilm kill 12.9, Hck Nef HTS 11.5, WT yeast gro inh 8.9 and NCF1 inh -9.4.
CCC(C)NC(=S)N1CCN(Cc2ccccc2)CC1 (stereo not given) was read as RAM inhibit 0.9, Arbovirus anti -1.3, Calb biofilm kill 26.3, Hck Nef HTS 22.7, WT yeast gro inh -9.4 and NCF1 inh 4.3.
For C/C(=N\Nc1nc2ccccc2s1)c1ccc(Br)s1 the results were RAM inhibit 2.0, Arbovirus anti -21.3, Calb biofilm kill 6.8, Hck Nef HTS -1.9 and WT yeast gro inh 94.3*.
For CCN(CC)S(=O)(=O)c1cc(NS(=O)(=O)c2cc(Cl)ccc2Cl)ccc1C the results were RAM inhibit 11.1*, Arbovirus anti 26.0, Calb biofilm kill 9.0, Hck Nef HTS 0.7, WT yeast gro inh -6.3 and NCF1 inh -2.1.
Cc1nn(-c2ccccc2)nc1CNC(=O)c1ncoc1-c1ccccc1 was read as Calb biofilm kill 8.6, Hck Nef HTS 3.7 and NCF1 inh -8.0.
CC(O)CNCCCOc1ccccc1OCc1ccccc1 (stereo not given) was read as RAM inhibit 2.8, Arbovirus anti -5.6, Calb biofilm kill 19.2, Hck Nef HTS 17.9, WT yeast gro inh -6.8 and NCF1 inh 9.2.
For Cc1ccc(C2c3c(C)nn(-c4ccc([N+](=O)[O-])cc4)c3N=C3C(=O)Nc4ccccc4N32)cc1 (stereo not given) the results were RAM inhibit 9.9*, Arbovirus anti -3.4, Calb biofilm kill 10.8, Hck Nef HTS 13.7, WT yeast gro inh 2.9 and NCF1 inh -8.2.
For Cc1nn(Cc2ccccc2)c(C)c1C(=O)OCC(=O)c1cc(C)n(C2CC2)c1C the results were RAM inhibit 9.1*, Arbovirus anti -15.9, Hck Nef HTS -0.3, WT yeast gro inh 12.8 and NCF1 inh -51.6.
`Cc1ccc(C)c(OCCn2cc(/C=C(/C#N)C(=O)NCC3CCCO3)c3ccccc32)c1` (stereo not given) gave RAM inhibit 8.8*, Arbovirus anti -20.4, Calb biofilm kill 4.0, Hck Nef HTS 1.9, WT yeast gro inh 22.6 and NCF1 inh -150.8.
`CCOc1cc(N2CCOCC2)c(OCC)cc1NC(=O)c1ccc(OC(C)C)cc1` gave RAM inhibit 8.8*, Arbovirus anti 5.9, Calb biofilm kill 7.7, Hck Nef HTS 25.0, WT yeast gro inh 1.1 and NCF1 inh -1.1.
For COc1ccc2cc(C#N)c(N3CCN(C(=O)c4ccccc4C)CC3)nc2c1 the results were RAM inhibit 8.8*, Arbovirus anti -13.1, Calb biofilm kill 0.6, Hck Nef HTS -30.0, WT yeast gro inh 11.3 and NCF1 inh -6.4.
CSC(=S)N/N=C/c1ccc(Br)cc1 was read as RAM inhibit 3.7, Arbovirus anti -7.3, Calb biofilm kill 25.1, Hck Nef HTS 19.2, WT yeast gro inh 67.6* and NCF1 inh 4.4.
N#Cc1ccccc1NC(=O)c1ccccc1OCC(=O)NCc1ccco1 was read as RAM inhibit 1.3, Arbovirus anti 30.9*, Hck Nef HTS 7.0, WT yeast gro inh 2.2 and NCF1 inh -9.4.
